# AF4-AF9 inh: inhibitors of AF4 peptide binding to AF9, primary screen, biochemical, AlphaScreen, biotin-AF4 peptide, FLAG-AF9, single point | Protein AF-9 (Homo sapiens), P42568 | inhibition, % at 10 µM | 350,000 compounds, 0.47% hits | AID 651704, 2012;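 active = every replicate reaching a set inhibition limit, whatever the replicate mean, cut at about 25% in these data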;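 note: 0% = plate neutral control median and 100% = total signal loss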
# Target sequence (P42568 whole entry, looked up): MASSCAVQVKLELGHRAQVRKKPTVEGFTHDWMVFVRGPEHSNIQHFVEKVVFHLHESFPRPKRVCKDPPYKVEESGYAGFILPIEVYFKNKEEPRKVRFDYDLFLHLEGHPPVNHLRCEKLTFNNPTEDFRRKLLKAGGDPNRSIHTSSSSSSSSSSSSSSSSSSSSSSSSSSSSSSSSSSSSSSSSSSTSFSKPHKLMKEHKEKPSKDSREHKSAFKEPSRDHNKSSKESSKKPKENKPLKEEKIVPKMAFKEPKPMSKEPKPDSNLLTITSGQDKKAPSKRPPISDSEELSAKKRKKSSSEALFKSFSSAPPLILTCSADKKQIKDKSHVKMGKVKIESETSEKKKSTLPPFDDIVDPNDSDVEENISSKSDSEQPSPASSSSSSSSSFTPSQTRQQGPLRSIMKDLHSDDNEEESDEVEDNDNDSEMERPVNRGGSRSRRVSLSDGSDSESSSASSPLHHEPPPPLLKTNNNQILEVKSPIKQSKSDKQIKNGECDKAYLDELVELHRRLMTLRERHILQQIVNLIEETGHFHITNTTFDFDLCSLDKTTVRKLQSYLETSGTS
# S100A4 MyoIIA: inhibitors of S100A4-myosin IIA peptide binding, primary screen, biochemical, fluorescence polarization, TAMRA-MyoIIA peptide; Protein S100-A4 (Homo sapiens), P26447; inhibition, % at 10.7 µM; 360,000 compounds, 0.14% hits;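 active = mean inhibition of at least 70% across replicates, with every replicate also reaching that level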
#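 Test system – S100A4 monomer (human) · Compound – single-point compound testing · Schedule – 5 min incubation before reading · Probe or stimulus – TAMRA-labelled myosin IIA heavy-chain peptide probe, 5 nM · Benchmarks – neutral control DMSO, positive control TFP · Medium – Calcium-containing HEPES buffer, pH 7.2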
# INS-1E GSIS act: GLuc luminescence reporter in INS-1E cells, primary screen for activators of glucose-dependent secretion of insulin. activation, % at 16.6 µM. 370,000 compounds, 0.61% hits. INS-1E GLuc reporter insulin secretion, 2-3 h. AID 743287, 2014;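 active = lowest replicate activation of at least 40%, so every replicate reaches that level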;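 note: 0% = median of neutral control wells and 100% = median of IBMX positive control wells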
# RAD52 anneal inh: RAD52 DNA annealing inhibitors, primary screen, biochemical, FRET, single point, set 2; DNA repair protein RAD52 homolog (Homo sapiens), P43351; recombinant RAD52 DNA annealing, FRET fluorescence; inhibition, % at 18.7 µM; 360,000 compounds, 0.46% hits;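 active = every replicate showing at least 50% inhibition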
# RAD54 branch: inhibitors of human RAD54 branch migration, primary screen, biochemical, fluorescence, single point; RAD54 Holliday junction branch migration, FAM/BHQ fluorescence; inhibition, % at 10.4 µM; DNA repair and recombination protein RAD54-like (Homo sapiens), Q92698; 360,000 compounds, 0.14% hits;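 active = mean normalized replicate activity at least 40 and at least half of replicates scoring 40 or more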;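 note: 0% = median of neutral control wells and 100% = median of positive control wells; inhibitors cause a drop in the FAM fluorescence signal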
# Starred values were filed as active, the others as inactive; i = inactive; x = no result shown; + = active, no number; ! = not active in a repeat. This is a sample that favours compounds with a hit; in the whole collection about 1.3% have one here.
SMILES,AF4-AF9 inh,S100A4 MyoIIA,INS-1E GSIS act,RAD52 anneal inh,RAD54 branch
Cc1ccc(S(=O)(=O)N(C)C[C@H]2OCCCC[C@H](C)Oc3ccc(NS(=O)(=O)c4ccccc4)cc3C(=O)N([C@H](C)CO)C[C@@H]2C)cc1,1.1,97.1*,-8.8,-21.8,-22.8
CC(=O)[C@@]1(O)Cc2c(O)c3c(c(O)c2[C@H](O[C@H]2C[C@H](N)[C@H](O)[C@H](C)O2)C1)C(=O)c1ccccc1C3=O,25.5*,+,-3.3,i,-492.4
CCCC(=O)OCCNc1cc(Sc2nc3ccccc3[nH]2)c2nonc2c1[N+](=O)[O-],x,x,75.6*,x,4.0
O=C(C[C@@H]1C=C[C@@H](NC(=O)Nc2ccc(C(F)(F)F)cc2)[C@H](CO)O1)NCc1cccc(F)c1,0.0,9.3,11.7,3.0,-3.2
CN1C(=O)c2cc(NC(=O)NC3CCCC3)ccc2OC[C@@H]2O[C@@H](CC(=O)NCC3CC3)CC[C@H]21,-4.5,7.5,-3.4,-12.5,-2.9
COc1ccc(S(=O)(=O)N(C)C[C@@H]2OCCCC[C@@H](C)Oc3ccc(NC(=O)Nc4ccc(C(F)(F)F)cc4)cc3C(=O)N([C@H](C)CO)C[C@@H]2C)cc1,-11.2,99.0*,13.5,10.8,-0.9
COc1ccc2nc3ccccc3nc2c1NC(=O)c1ccc(Cl)cc1,x,x,70.1*,x,-8.3
CC(C)CC#Cc1ccc([C@H]2[C@@H](CO)N3C(=O)CN(S(C)(=O)=O)C[C@@H]23)cc1,x,x,-8.2,x,x
COc1ccc(S(=O)(=O)Nc2ccc3c(c2)C(=O)N([C@H](C)CO)C[C@@H](C)[C@H](CN(C)S(C)(=O)=O)OCCCC[C@@H](C)O3)cc1,-3.3,15.8,5.8,-10.1,2.3
CCOC(=O)c1nn(-c2ccc(F)cc2)c2nc(Nc3ccccc3)cc(=O)n12,x,x,-4.8,x,x
CCCCCCn1c(SCC(C)C)nc2c1c(=O)[nH]c(=O)n2C,x,x,71.4*,x,-11.0
COc1ccc2c3c([nH]c2c1)[C@H](CO)N(Cc1cccc(Cl)c1)CC31CN(C)C1,1.7,-2.1,-3.1,55.7*,x
COCCN1Cc2cccc(C(=O)NCc3ccccc3OC)c2C1=O,x,x,54.8*,x,-10.2
C[C@H]1CN([C@@H](C)CO)C(=O)c2ccccc2-c2ccccc2CO[C@@H]1CN(C)Cc1ccc(Cl)c(Cl)c1,-1.4,-1.5,42.5*,13.9,x
CC(C)NC(=O)Nc1ccc2c(c1)C(=O)N([C@H](C)CO)C[C@H](C)[C@@H](CN(C)Cc1ccncc1)OCCCC[C@@H](C)O2,0.7,1.3,12.7,0.4,3.1
Clc1ccc(-c2csc(N3CCCCCC3)n2)cc1,-0.5,-5.6,x,-4.6,3.0
COc1ccc2c3c([nH]c2c1)[C@@H](CO)N(S(C)(=O)=O)CC31CN(CC2CCOCC2)C1,-1.2,4.7,3.2,11.1,x
O=C(c1ccc([N+](=O)[O-])cc1)N(c1ccccn1)c1ccccn1,-1.1,-6.4,-4.8,3.6,x
COc1ccc(S(=O)(=O)N(C)C[C@@H]2Oc3ccc(NS(=O)(=O)c4ccc(C)cc4)cc3C(=O)N([C@@H](C)CO)C[C@@H]2C)cc1,3.4,-14.9,-2.4,5.0,x
CN1CCc2cccc3c2[C@@H]1Cc1ccc(O)c(O)c1-3,25.8*,16.6,x,x,5.4
CCCN1C[C@@H](C)[C@H](OC)CN(C)C(=O)c2ccc(NC(=O)c3ccccc3)cc2OC[C@@H]1C,-1.0,-2.7,-8.2,6.0,7.5
CN(C)CC/C=C1\c2ccccc2COc2ccccc21,1.0,-3.2,x,-5.5,6.9
CN1C(C(=O)Nc2cccc(O)c2)=CC(c2cccs2)=NS1(=O)=O,26.8*,-3.5,x,10.2,16.9
CCOC(=O)c1nc2nc(-c3cccs3)cc(C(F)(F)F)n2n1,x,x,63.4*,x,2.9
COc1ccc(OC)c(CN2CCN(C(=O)c3cc(S(=O)(=O)Nc4ccccc4OC)ccc3C)CC2)c1,3.8,-0.3,-5.1,-1.1,1.4
SMILES,AF4-AF9 inh,S100A4 MyoIIA,INS-1E GSIS act,RAD52 anneal inh,RAD54 branch
CCN1/C(=C\C(=S)Nc2ccccc2)Sc2ccccc21,9.8,-15.2,x,-11.9,-11.5
COc1ccc(C2c3[nH]c4ccccc4c3CCN2Cc2cccn2-c2ncccn2)cc1C (centres undefined),30.6*,-3.1,-20.8,-12.0,-0.7
O=C(Nc1cccc(CNCCc2c[nH]c3ccccc23)c1)c1ccccc1Cl,34.6*,-1.4,-14.7,-5.2,10.3
C[C@H]1CCCCO[C@@H](CN(C)C(=O)CCCN(C)C)[C@@H](C)CN([C@@H](C)CO)C(=O)c2cc(NS(=O)(=O)c3ccc(Cl)cc3)ccc2O1,6.0,-6.7,5.5,53.5*,14.8
C(=C\c1ccncc1)/c1ccccc1,5.9,3.6,-2.9,1.8,4.8
COc1cc(OC)c2c(-c3ccccc3)cc(=O)oc2c1C(CCN1CCOCC1)c1ccc2c(c1)OCO2 (centres undefined),5.3,6.1,-6.4,39.5,-12.0
O=C(Nc1ccc(Cl)cc1)N1[C@@H]2CNC[C@H]1C2c1ccc(/C=C/c2ccccc2)cc1 (some centres undefined),0.3,-8.2,10.1,67.2*!,x
COc1ccc(NC(=O)N2C[C@@H]3N[C@H](C2)[C@@H]3c2ccc(-c3ccc(OC)cc3)cc2)cc1,3.4,6.3,34.1,67.6*,x
O=C(Oc1ccc(/C=N/NC(=O)c2ccccn2)cc1)c1ccc(Br)cc1,-2.6,-3.1,x,-13.7,-5.2
CN(C)c1ccc(/C=N/N2CCN(Cc3ccccc3Cl)CC2)cc1,30.8*,1.9,9.4,-29.9,2.4
CC(C)CNC(=O)COC(=O)c1cccc(S(=O)(=O)NCC(F)(F)F)c1,25.2*,-0.1,6.5,-6.5,-0.9
O=C(N/N=C/C=C/c1ccc2c(c1)OCO2)c1ccc([N+](=O)[O-])cc1,x,x,73.7*,x,-5.2
COc1ccc2c3c([nH]c2c1)[C@H](CO)N(S(C)(=O)=O)CC31CN(CC2CCOCC2)C1,-5.4,101.6*,20.1,3.8,x
COc1ccc(NC(=O)N2C[C@@H]3N[C@H](C2)C3c2ccc(-c3ccncc3)cc2)cc1 (some centres undefined),x,x,-1.0,x,x
CS(=O)(=O)N1CC2(C1)[C@@H](c1ccccc1)[C@@H](CO)N2CC1CC1,0.6,-16.6,3.7,-1.7,x
COc1nc(-c2ccccc2)ccc1-c1noc(-c2cccnc2)n1,x,x,70.6*,x,-6.5
OC(c1ccccc1)(c1nc(-c2cccc(C(F)(F)F)c2)cs1)C(F)(F)F (centres undefined),-5.4,-4.9,106.3*,-9.5,-4.9
CC=Cc1ccc2n(c1=O)C[C@@H]1[C@@H](CO)[C@H](C(=O)NCCC)N(CC3CCCC3)[C@H]21 (mixture of isomers),1.7,9.4,-8.2,-1.9,7.6
O=C(Nc1cc(F)ccc1F)N1CCCCN2[C@@H](CO)[C@@H](c3ccc(C4=CCCCC4)cc3)[C@@H]2C1,15.6,-3.0,8.5,54.4*,-0.2

# Assay outcomes: PubChem BioAssay, Broad Institute
